# DENV2 CPE: inhibitors of DENV2 cytopathic effect | DENV2-infected cells, cytopathic effect rescue, plate reader | CPE inhibition, % at 9.99 µM | 350,000 tested, 1.7% active | AID 651640; in the data active = CPE inhibition above about 20%, passing the limit was not always enough; inconclusive = no clear call, values can overlap the other calls; tested in BHK-21 cells;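 also: 0% = median of neutral control wells and 100% = median of positive control wells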
# E-sel inducer: induces E-selectin expression in human endothelial cells; AID 686992; HUVEC E-selectin immunofluorescence imaging; normalized: neutral wells 0, TNF-alpha wells 100; activation, % at 7.58 µM; 260,000 tested, 0.37% active; P16581;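 active = mean E-selectin-positive cell signal at least 10% of the positive control, reached in at least 60% of replicates, without over 20% cell loss; inconclusive = no rule given, readout overlaps actives, possibly toxicity-flagged; inactive = the rest, including those meeting only one limit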
#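 Test system: HUVEC | Signal: Immunofluorescence imaging | Read-out: Percent E-selectin-positive cells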
# C2C12 statin: protects C2C12 myotubes from simvastatin toxicity; ATP luminescence, 48 h; scaled: DMSO 0, geranylgeraniol control 100; rescue of ATP level, % at 7.49 µM; 330,000 tested, 0.78% active; AID 602340;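 active = mean ATP rescue above about 67%, or every replicate alone reaching that limit, limit read from the data, passing the limit was not always enough; inconclusive = no clear call, values can overlap the other calls; inactive = mean under the limit and some replicate under it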;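 also: myotubes were challenged with 10 µM simvastatin during compound exposure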
# An asterisk follows results filed as active; ? = inconclusive; · = no result given. The list is not random: actives were taken first. Their share in the collection is about 2.2%.
SMILES,DENV2 CPE,E-sel inducer,C2C12 statin
OC(CN1CC=C(c2ccccc2)CC1)c1ccccc1 (stereo unspecified),5.5,-0.2,84.1*
C[C@]12CCC3[C@@H](CC[C@H]4C[C@@H](O)CC[C@]34C)C1CCC2=O (stereo partly specified),-5.0,-0.5,17.8
O=C(Cc1cccnc1)N1CCCCN2[C@@H](CO)[C@@H](c3ccc(C#CC4CCCC4)cc3)[C@@H]2C1,32.4*,-0.2,-7.3
C[C@]12C[C@H](O)[C@@H](O)C[C@@H]1CC[C@@H]1[C@@H]2CC[C@]2(C)C(=O)CC[C@@H]12,33.4*,·,2.5
O=C(O)[C@@H]1[C@@H](CO)[C@@H]2Cn3c(ccc(-c4ccccc4)c3=O)[C@H]1N2CC1CCCCC1,-4.6,-1.8,13.2
O=C(Cc1cccnc1)N1CCCCN2[C@H](CO)[C@@H](c3ccc(C#CC4CCCC4)cc3)[C@H]2C1,39.6*,-0.3,-33.2
Cn1ccnc1P(=S)(c1nccn1C)N1CCOCC1,·,·,-7.9
O=C(Cc1cccnc1)N1CCCCN2[C@H](C1)[C@H](c1ccc(C#CC3CCCC3)cc1)[C@@H]2CO,19.5,0.0,23.1
COc1ccc(-c2ccc([C@H]3[C@@H](CO)N4CCCCN(C(=O)Cc5ccncc5)C[C@H]34)cc2)cc1,?,0.1,-12.4
COc1ccc(OC(=O)N(C)C[C@@H]2OCc3ccccc3-c3c(n(C)c4ccccc34)C(=O)N([C@H](C)CO)C[C@H]2C)cc1,2.3,-0.2,·
N#Cc1cccc(-c2ccc([C@H]3[C@@H](CO)N4CCCCN(C(=O)Cc5cccnc5)C[C@H]34)cc2)c1,38.0*,0.3,-29.6
COc1ccc(C#Cc2ccc([C@H]3[C@@H](CO)N4CCCCN(C(=O)Cc5ccncc5)C[C@H]34)cc2)cc1,-8.4,0.0,·
N#Cc1cccc(-c2ccc([C@H]3[C@H](CO)N4CCCCN(C(=O)Cc5cccnc5)C[C@@H]34)cc2)c1,6.2,-0.3,-14.0
COc1ccc(C#Cc2ccc([C@@H]3[C@@H](CO)N4CCCCN(C(=O)Cc5ccncc5)C[C@@H]34)cc2)cc1,35.9*,0.7,·
COC(=O)[C@H]1[C@H](CO)[C@H]2Cn3c(ccc(-c4ccccc4F)c3=O)[C@@H]1N2CC1CCCC1,4.4,-0.1,7.7
COc1ccc(OC(=O)N(C)C[C@H]2OCc3ccccc3-c3c(n(C)c4ccccc34)C(=O)N([C@@H](C)CO)C[C@H]2C)cc1,15.6,-0.2,·
O=C(Cc1cccnc1)N1CCCCN2[C@@H](CO)[C@@H](c3ccc(C#CC4(O)CCCC4)cc3)[C@@H]2C1,39.9*,-0.1,-5.3
O=C(Cc1cccnc1)N1CCCCN2[C@H](CO)[C@H](c3ccc(C#CC4(O)CCCC4)cc3)[C@@H]2C1,0.0,0.0,7.8
CCCN1[C@@H]2Cn3c(ccc(-c4cccc(C(=O)N(C)C)c4)c3=O)[C@H]1[C@@H](C(=O)OC)[C@@H]2CO,2.4,-0.4,19.4
Cc1nc2ccc(Cl)cn2c1P(=S)(N1CCOCC1)N1CCOCC1,·,·,93.1*
O=C(Cc1cccnc1)N1CCCCN2[C@H](CO)[C@H](c3ccc(C#CC4CCCC4)cc3)[C@H]2C1,12.8,-0.2,0.8
OC(COCc1ccc(Cl)cc1)CN1CC=C(c2ccccc2)CC1 (stereo unspecified),0.8,0.0,-128.6
